# Compound activity deposited in PubChem by The Scripps Research Institute Molecular Screening Center.
# LEDGF integ inh: blocks HIV-1 LEDGF/p75-dependent DNA integration | TR-FRET IN-LEDGF/p75 DNA integration, Eu/Cy5 | inhibition, % at 3.7 µM | 370,000 compounds, 0.64% hits | AID 743269;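 active = inhibition above the screen-wide mean plus 3 SD, cut at about 13% in these data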;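 note: signal is the Cy5 over europium emission ratio at 671 and 618 nm; 0% = plate median of compound wells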
# SIAE primary: human SIAE inhibition, primary screen. Q9HAT2. SIAE FP-Rh probe binding, fluorescence polarization. inhibition, % at 9.66 µM. 370,000 compounds, 0.69% hits;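 active = inhibition above a cutoff: mean of compounds within the control limits plus 3 SD of those, cut at about 17% in these data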;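 note: 0% = plate median of compound wells and 100% = probe without SIAE protein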
# HTRA1 inhibitor: HTRA1 (human) protease inhibition. recombinant HTRA1, FP-rhodamine activity-based probe, fluorescence polarization. inhibition, % at 5.96 µM. 340,000 compounds, 0.5% hits. AID 504803. Q92743; in the data active = inhibition above about 36%;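 note: 0% = enzyme with DMSO and 100% = wells lacking enzyme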
# TCR CD3 inh: blocks the human TCR-CD3 interaction. AID 651800. 360,000 compounds, 0.37% hits. inhibition, % at 9.4 µM. TAMRA-labeled TCR probe fluorescence, biochemical; in the data active = inhibition above about 19%;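 note: recombinant mutant TCR 2C K166C tagged with TAMRA read by polarization; 0% = receptor in buffer alone and 100% = receptor with positive control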
# TDP2 inh: blocks human TDP2 phosphodiesterase activity | inhibition, % at 12.8 µM | AID 720702 | O95551 | recombinant TDP2, T5PNP hydrolysis, p-nitrophenol absorbance 415 nm | 370,000 compounds, 0.34% hits;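 active = inhibition above the mean of all tested compounds plus 3 SD, set per campaign, cut at about 25% in these data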;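 note: 0% = DMSO with enzyme and 100% = buffer with substrate but no TDP2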
# Target sequence (O95551 whole entry, looked up): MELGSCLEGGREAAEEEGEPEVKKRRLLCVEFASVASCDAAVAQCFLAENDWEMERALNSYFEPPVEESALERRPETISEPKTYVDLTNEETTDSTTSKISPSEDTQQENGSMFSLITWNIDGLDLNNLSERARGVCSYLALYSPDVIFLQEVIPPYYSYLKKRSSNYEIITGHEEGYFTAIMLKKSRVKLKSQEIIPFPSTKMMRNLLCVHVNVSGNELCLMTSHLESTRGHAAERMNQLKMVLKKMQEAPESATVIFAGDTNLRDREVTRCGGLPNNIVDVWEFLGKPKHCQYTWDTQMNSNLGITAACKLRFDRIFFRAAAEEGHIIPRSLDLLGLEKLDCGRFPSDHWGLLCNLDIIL
#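 Material: recombinant human TDP2; quantity: TDP2 enzyme at 120 nM final; medium: Tris-HCl pH 7.5 with MgCl2; compound: single concentration, 12.8 µM nominal, with 1% DMSO; incubation: 2 h enzyme incubation at 37 °C; signal: epi absorbance; measure: percent inhibition; benchmarks: high control without enzyme, low control DMSO plus TDP2; repeats: singlicate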
# mABHD4 FP: ABHD4 (mouse) inhibition, primary FP screen | purified mABHD4, FP-Rh probe fluorescence polarization | inhibition, % at 8.92 µM | 370,000 compounds, 0.54% hits | AID 720543;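 active = inhibition exceeding the mean over every tested compound plus 3 SD, cut at about 30% in these data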;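 note: 0% = plate median of compound wells and 100% = S159A mutant with DMSO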
#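 Assay system: mouse ABHD4 enzyme, wild type / Also added: fluorescent activity-based probe FP-Rh / Doses: single nominal dose of 8.92 µM, 0.89% DMSO final / Timing: 45 min compound pre-incubation plus 60 min probe step, 25 °C / Signal: FP readout, ex 525 nm / em 598 nm / Control set: S159A mutant/DMSO as 100%, compound-well median as 0%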
# SIAE inh conf: confirmation of human SIAE inhibitors. SIAE FP-Rh activity-based probe, fluorescence polarization. 2,300 compounds, 13% hits. AID 1117263. inhibition, % at 9.66 µM. shares compounds with SIAE primary;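 active = mean inhibition of the replicates above the hit cutoff set in the primary screen, cut at about 17% in these data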;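 note: 0% = SIAE with DMSO and probe and 100% = probe without SIAE; inhibitors lower polarization as more probe stays unbound to SIAE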
# * = called active by the depositor; · = not tested or not shown. Hits are enriched below; roughly 2.2% of the tested compounds scored in any of these assays.
SMILES,LEDGF integ inh,SIAE primary,HTRA1 inhibitor,TCR CD3 inh,TDP2 inh,mABHD4 FP,SIAE inh conf
COc1ccc(CCN2C(=O)CC(C(N)=O)SC2=Nc2ccc(F)cc2)cc1OC (configuration not stated),2,20*,6,2,10,3,-5
COc1ccc(-n2c(COc3cccc(C)c3)n[nH]c2=S)cc1,3,19*,-2,-2,9,-3,-1
CN1CCN(c2nc3ccccc3nc2C(C#N)S(=O)(=O)c2ccccc2)CC1 (configuration not stated),-3,0,·,-4,6,0,·
CN[C@H]1C[C@@H](c2ccccc2Br)N(C(C)=O)C[C@H]1CO,8,-7,·,2,-11,1,·
CC1CC(C)(C)CC2(C1)NC(=O)N(CC(=O)N(C)Cc1nc3ccccc3c(=O)[nH]1)C2=O (configuration not stated),-2,19*,-7,9,4,5,-3
O=C(c1cc(Cl)ccc1F)N1CCCC(Nc2ccc3c(c2)OCCO3)C1 (configuration not stated),-3,17*,0,2,-6,2,0
CC(C)C(=O)c1cn(CC(=O)O)c2ccccc12,1,19*,-4,7,1,-7,5
C=CCNC(=S)NNC(=O)c1ccc(Br)cc1,-7,0,4,-9,9,6,·
COc1cccc(COC(=O)C2CCN(C(=O)c3ccc(F)cc3)CC2)c1OC,4,-6,-6,7,5,1,·
CCN(C(=O)COC(=O)/C=C/c1cnc2ccccc2n1)C1CCS(=O)(=O)C1 (configuration not stated),0,28*,3,0,-4,-1,-1
O=c1oc2cc(O)ccc2cc1-c1nc2c(s1)CCc1ccccc1-2,0,19*,-2,0,8,13,-7
O=C(Cc1c[nH]c2ccccc12)Nc1ccc(Nc2cccnc2)c(-c2ccc(F)c(F)c2)c1,0,28*,·,-1,-10,26,10
CCC[C@H]1[C@@H](NC(=O)c2cccc(N(C)C)c2)CC[C@@]23CCCN2C(=O)CCC[C@@H]13,-2,4,·,·,6,4,·
O=C(CSc1ccc(-c2cccnc2)nn1)N1CCCCCC1,2,27*,2,10,4,-3,1
O=C(Cn1nc(-c2ccccc2)ccc1=O)NCCc1ccccc1F,0,0,·,·,-1,7,·
CCCCNC(=O)C1(C(=O)C2CC2)CC(c2ccccc2C(F)(F)F)=NO1 (configuration not stated),-2,3,·,·,4,5,·
CC(=O)Nc1ccc(S(=O)(=O)Nc2cccc3[nH]ncc23)cc1,-3,10,-2,3,-5,2,·
COc1ccc(C(=O)NCC2(c3ccccc3)CCOCC2)cc1[N+](=O)[O-],-1,6,-1,-7,3,2,·
O=C(CSc1nc2ccc(Cl)cc2[nH]1)Nc1ccc2[nH]c(=O)[nH]c2c1,0,18*,-5,-8,2,6,2
O=C(O)/C(=C\c1ccco1)NC(=O)c1ccco1,8,4,8,5,-8,15,·
CC(=O)Nc1ccc2c(O)cc(S(=O)(=O)O)cc2c1,2,11,5,-1,5,13,·
CCOCc1c(C(=O)OCC(=O)Nc2ccccc2C(N)=O)oc2ccccc12,-4,-7,-15,11,-15,-6,·
O=C(O)c1ccc(Nc2cccc(F)c2)c([N+](=O)[O-])c1,2,20*,10,7,-9,29,0
O=C(CSc1nc2c(c(=O)n1-c1ccc(F)cc1)SCC2)NCC1CCCO1 (configuration not stated),-1,-1,4,4,5,-3,·
CCn1cc(/C=N\NC(=O)c2ccc3c(c2)c(C)c(C)n3Cc2ccccc2)c(C)n1,-6,1,-22,0,-4,-17,·
SMILES,LEDGF integ inh,SIAE primary,HTRA1 inhibitor,TCR CD3 inh,TDP2 inh,mABHD4 FP,SIAE inh conf
O=C(CSc1ccccc1)Nc1ccc(N2CCOCC2)c(F)c1,-1,18*,8,-5,0,1,3
COc1cc(C(=O)Nc2ccc(N3CCN(C(=O)c4ccc(C)cc4)CC3)cc2)cc(OC)c1OC,4,21*,2,1,0,1,6
COc1cc2c3nc4n(c(=O)c3n(CC(=O)N3CCCC3)c2cc1OC)CCS4,-2,-2,-7,-2,10,2,·
CCNC(=S)N1CCc2cc(OC)c(OC)cc2C1COc1ccccc1OC (configuration not stated),-2,18*,-8,-11,1,2,2
COc1ccc(Nc2nnc(SC(C(=O)Nc3ccc(OC)c(Cl)c3)c3ccccc3)s2)cc1 (configuration not stated),-3,20*,-40,-10,4,-11,-3
CCOc1ccc2c(c1)-c1c(ssc1=S)C(C)(C)N2C(=O)CSC1=NCCS1,0,11,17,-6,-2,28,·
COc1cccc(/C=C2/SC(=S)N(CC(=O)NNC(=O)c3ccccc3OC)C2=O)c1,-4,-5,11,17,-13,-10,·
C[C@H](O)[C@@H]1CN2CCc3c([nH]c4ccccc34)[C@@H]2C[C@@H]1N(C)C(=O)Nc1cccc2ccccc12,4,22*,·,-7,13,20,-6
Cn1c(=O)cc(Nc2ccccc2)[nH]c1=O,-1,-2,-1,4,-1,-2,·
O=C(Nc1cc2c3c(c1)CC(=O)N3CCC2)C1CC1,2,20*,-2,-6,0,-1,-1
CN(Cc1cnn(-c2ccc(F)cc2)c1)C(=O)[C@H]1O[C@@H](n2cnc3c(N)ncnc32)[C@H](O)[C@@H]1O,5,41*,·,-2,2,-1,45*
COc1cccc(C(=O)/C=C/Nc2cc(C)ccc2O)c1,0,23*,5,2,-1,7,-4
O=C(N/N=C/C1CC=CCC1)c1ccc(O)cc1O (configuration not stated),0,13,10,6,1,8,·
Cc1cc(C(=O)CCC(=O)NCC(=O)Nc2c(C)cccc2C)c(C)s1,1,-12,-11,-2,-1,-3,·
O=C1CCC(C(=O)Nc2cccc(S(=O)(=O)Nc3ccccc3F)c2)=NN1,-3,24*,1,2,-1,7,3
Cc1onc(-c2ccccc2Cl)c1C(=O)Nc1ccc(N2CCOCC2)cc1,1,17*,-1,-5,11,11,1
CC(C)[C@@H](C(=O)N1CCCC1)N1C(=O)N2CCc3c([nH]c4ccccc34)[C@@]2(C)C1=O,-4,0,4,-4,-10,-1,·
